How the values were obtained:
[1] = system: SN12C; assay: In vitro cytotoxicity against SN12C (Human renal cancer) cell line.; type: functional
How it was run: (§1)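 GI50 = concentration giving 50% growth inhibition, from a screen of about 55 human cancer cell lines over a 10^-8 to 10^-4 M test range. Values come from two determinations where a population standard deviation is shown, otherwise from single determinations.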

[2] = system: SF-539; assay: Compound was tested for its cytotoxicity against CNS SF-539 Human cancer cell line
[3] = system: HOP-62; assay: Cytotoxicity against lung HOP-62 human cancer cell line.; type: functional; how it was run: as §1
[4] = molecular target: T1, DNA topoisomerase 1 (Homo sapiens) (UniProt P11387); assay: The activity was examined against DNA topoisomerase I mediated DNA cleavage using 3'-End-labelled 161 BP plasmid DNA. 0 indicates inactive
T1 sequence (whole entry): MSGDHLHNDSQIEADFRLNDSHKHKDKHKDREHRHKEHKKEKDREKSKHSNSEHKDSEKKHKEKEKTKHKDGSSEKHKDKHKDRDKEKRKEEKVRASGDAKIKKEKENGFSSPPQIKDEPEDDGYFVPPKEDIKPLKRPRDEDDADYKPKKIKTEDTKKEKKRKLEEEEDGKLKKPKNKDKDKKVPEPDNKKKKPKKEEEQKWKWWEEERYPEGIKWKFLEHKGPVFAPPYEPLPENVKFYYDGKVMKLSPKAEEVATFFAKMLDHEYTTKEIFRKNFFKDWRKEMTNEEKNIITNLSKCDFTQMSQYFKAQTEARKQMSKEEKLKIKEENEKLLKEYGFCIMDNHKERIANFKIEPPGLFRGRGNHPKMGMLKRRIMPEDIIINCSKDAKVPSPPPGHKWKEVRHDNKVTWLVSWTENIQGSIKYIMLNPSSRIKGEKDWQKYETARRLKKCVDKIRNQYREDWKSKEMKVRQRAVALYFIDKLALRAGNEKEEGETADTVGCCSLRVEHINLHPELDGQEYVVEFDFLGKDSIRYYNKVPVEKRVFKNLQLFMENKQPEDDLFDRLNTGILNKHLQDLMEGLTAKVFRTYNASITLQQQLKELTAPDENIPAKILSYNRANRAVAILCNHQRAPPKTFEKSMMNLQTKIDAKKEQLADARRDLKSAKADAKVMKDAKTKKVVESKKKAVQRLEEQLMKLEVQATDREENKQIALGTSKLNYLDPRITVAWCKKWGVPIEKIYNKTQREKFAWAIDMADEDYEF
How it was run: (§2)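 A 161 bp PvuII–HindIII fragment of pBluescript SK(–) was 3'-end-labeled at the HindIII site with [α-32P]dCTP by Klenow fill-in. About 50 000 dpm per reaction was incubated with top1 and drug (0.1–300 μM) at 30 °C for 30 min, then stopped with 0.5% SDS (final). Products were run on 16% polyacrylamide/7 M urea gels at 51 °C and imaged by phosphorimager.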

[5] = system: DU-145; assay: Cytotoxicity against prostate DU-145 human cancer cell line.; type: functional; how it was run: as §1
[6] = system: OVCAR-3; assay: Cytotoxicity against ovarian OVCAR-3 human cancer cell line.; type: functional; how it was run: as §1
[7] = system: DU-145; assay: Compound was tested for its cytotoxicity against prostate DU-145 Human cancer cell line; type: functional; how it was run: as §1
[8] = molecular target: T1, DNA topoisomerase 1 (Homo sapiens); assay: The activity was examined against DNA topoisomerase I mediated DNA cleavage using 3'-End-labelled 161 BP plasmid DNA; 0 indicates inactive; how it was run: as §2
[9] = system: MDA-MB-435; assay: In vitro cytotoxicity against MDA-MB-435 (Human breast cancer) cell line.; type: functional; how it was run: as §1
[10] = system: SF-539; assay: Compound was tested for its cytotoxicity against CNS SF-539 Human cancer cell line; type: functional; how it was run: as §1
[11] = system: UACC-62; assay: In vitro cytotoxicity against UACC-62 (Human melanoma) cell line.; type: functional; how it was run: as §1
[12] = system: HCT-116; assay: Cytotoxicity against colon HCT116 human cancer cell line.; type: functional; how it was run: as §1
[13] = system: SF-539; assay: Compound was tested for its cytotoxicity against CNS SF-539 cell line; type: functional; conditions: Homo sapiens; how it was run: as §1
[14] = molecular target: T1, DNA topoisomerase 1 (Homo sapiens); assay: The activity was examined against DNA topoisomerase I mediated DNA cleavage using 3''-End-labelled 161 BP plasmid DNA; + indicates between 20 and 50% of the activity 0f 1 uM camptothecin; how it was run: as §2

| Top1 cleavage activity [4] | Top1 cleavage activity [8] | SMILES | GI50 [1] [µM] | GI50 [2] [µM] | GI50 [3] [µM] | GI50 [5] [µM] | GI50 [6] [µM] | GI50 [7] [µM] | GI50 [9] [µM] | GI50 [10] [µM] | GI50 [11] [µM] | GI50 [12] [µM] | GI50 [13] [µM] | Top1 cleavage activity [14] |
| --- | --- | --- | --- | --- | --- | --- | --- | --- | --- | --- | --- | --- | --- | --- |
| 0 | – | COc1cc2c(c(OC)c1OC)C(=O)c1c-2n(C)c(=O)c2ccccc12 | > 100 | > 100 | 24 | > 100 | > 100 | – | – | – | – | – | – | – |
| – | 0 | Cn1c2c(c3ccccc3c1=O)C(=O)c1cc(OCc3ccccc3)c(OCc3ccccc3)cc1-2 | 88 | – | 72 | – | > 100 | > 100 | > 100 | > 100 | 93 | > 100 | – | – |
| – | – | O=C1c2ccccc2-c2c1c1ccccc1c(=O)n2CCCCO | 7.4 | – | 13 | > 100 | 74 | – | > 100 | – | 4.4 | 3.2 | 4.6 | 20-50% of the activity 0f 1 uM camptothecin |

— ChEMBL document CHEMBL1132570, “Synthesis of cytotoxic indenoisoquinoline topoisomerase I poisons” (1999)
